Laboratory results from ChEMBL document CHEMBL1142921, “Synthesis of DL-standishinal and its related compounds for the studies on structure-activity relationship of inhibitory activity against aromatase” (Bioorg Med Chem, 2007).

Columns and labels:
Conditions in all cases: 0.5 h
Aromatase [1] = target: T1, Aromatase (Homo sapiens, UniProt P11511); experiment: Inhibition of human recombinant aromatase at 300 nM after 30 mins relative to control
T1 sequence (P11511 whole entry): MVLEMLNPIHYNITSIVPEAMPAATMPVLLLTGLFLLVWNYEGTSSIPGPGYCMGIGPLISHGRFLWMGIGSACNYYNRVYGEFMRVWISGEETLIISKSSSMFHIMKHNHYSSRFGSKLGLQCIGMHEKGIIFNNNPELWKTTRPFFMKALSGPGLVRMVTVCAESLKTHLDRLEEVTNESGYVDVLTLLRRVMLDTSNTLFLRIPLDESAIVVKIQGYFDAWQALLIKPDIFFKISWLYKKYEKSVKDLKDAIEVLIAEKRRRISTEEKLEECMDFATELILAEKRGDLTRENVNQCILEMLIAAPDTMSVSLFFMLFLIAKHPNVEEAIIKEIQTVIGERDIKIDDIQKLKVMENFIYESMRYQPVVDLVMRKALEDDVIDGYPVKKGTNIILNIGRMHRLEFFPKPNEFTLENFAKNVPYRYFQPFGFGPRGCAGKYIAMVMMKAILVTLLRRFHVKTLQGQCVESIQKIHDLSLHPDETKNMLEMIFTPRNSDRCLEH
How it was run: (§1)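 Human recombinant aromatase (CYP19) expressed in insect cells via baculovirus; fluorogenic substrate methoxy-4-trifluoromethylcoumarin, 3 µM in the reaction. Compounds in acetone, serially diluted 1:3 in NADPH-cofactor buffer. Reaction started with prewarmed enzyme–substrate mix, 30 min at 37 °C. Fluorescence read at 409 nm excitation / 530 nm emission. Blank lacks enzyme. Inhibition as % of no-inhibitor control; mean ± SD, n = 4; Student t test.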

Aromatase [2] = target: T1, Aromatase; experiment: Inhibition of human recombinant aromatase at 1 uM after 30 mins relative to control; how it was run: as §1
Aromatase [3] = target: T1, Aromatase; experiment: Inhibition of human recombinant aromatase at 3 uM after 30 mins relative to control; how it was run: as §1
Aromatase [4] = target: T1, Aromatase; experiment: Inhibition of human recombinant aromatase at 10 uM after 30 mins relative to control; how it was run: as §1

| SMILES | inhibition at 0.3 µM (Aromatase [1]) [%] | inhibition at 1 µM (Aromatase [2]) [%] | inhibition at 3 µM (Aromatase [3]) [%] | inhibition at 10 µM (Aromatase [4]) [%] |
| --- | --- | --- | --- | --- |
| CC(=O)N1CCN(c2ccc(OC[C@H]3CO[C@](Cn4ccnc4)(c4ccc(Cl)cc4Cl)O3)cc2)CC1 [KETOCONAZOLE] | 81.7 | 84.2 | 87.5 | 87.9 |
| CC(C)c1cc(C=O)c([C@@]2(C)CCCC(C)(C)[C@H]2C=O)cc1O | 22.2 | 24.5 | 24.9 | 25.1 |
| CC(C)c1cc(C=O)c2c(c1O)[C@H](O)[C@H]1C(C)(C)CCC[C@]21C [STANDISHINAL] | 1.1 | 10.3 | 6.7 | 23.7 |
| COc1cc2c(cc1C(C)C)C(=O)C[C@@H]1C(C)(C)CCC[C@]21C | 20.7 | 28.7 | 23.9 | 19.5 |
| COc1cc2c(cc1C(C)C)C(=O)C[C@H]1C(C)(C)CCC[C@]21C | < 0 | 18.1 | 6.7 | 19.8 |
| CC(C)c1cc(C=O)c([C@@]2(C)CCCC(C)(C)[C@@H]2C=O)cc1O | 5.9 | < 0 | 3.3 | 9.2 |

The remaining lines, values ahead:

| inhibition at 0.3 µM (Aromatase [1]) [%] | inhibition at 1 µM (Aromatase [2]) [%] | inhibition at 3 µM (Aromatase [3]) [%] | inhibition at 10 µM (Aromatase [4]) [%] | SMILES |
| --- | --- | --- | --- | --- |
| 15.2 | 15.9 | 18.4 | 19.7 | COc1cc2c(cc1C(C)C)CC[C@@H]1C(C)(C)CCC[C@]21C |
| 16.2 | 19.7 | 18.6 | 19.8 | COc1cc2c(cc1C(C)C)C=C[C@@H]1C(C)(C)CCC[C@]21C |
| 9 | 2.2 | 4.1 | 4.8 | COc1cc2c(cc1C(C)C)CC[C@H]1C(C)(C)CCC[C@]21C |
| 89.3 | 91.1 | 83.8 | 92.5 | N#Cc1ccc(C(c2ccc(C#N)cc2)n2cncn2)cc1 [LETROZOLE] |
